Legend:
[1] = biological target: gp41 hydrophobic pocket (Fe(envC)3) (Human immunodeficiency virus type 1 group M subtype B, UniProt P04578); assay: Surface plasmon resonance; type: binding, HIV-1; conditions: for kd: SPR 1:1 binding kinetic analysis, RUmax fixed; for kd1 / kd2: bivalent binding model
HIV-1 Ba-L and IIIB = assay: Virus-cell fusion; type: cell-based; conditions: for activity against VCF: result in words; for IC50: Human immunodeficiency virus 1, BAL|IIIB, read-out: IC50 against VCF
In short: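 MAGI-CCR5 cells, 10,000 per well, grown overnight in DMEM with 10% FBS. Medium replaced with test compound at 6 dilutions, each in triplicate. HIV-1 Ba-L (CCR5-tropic) or IIIB (CXCR4-tropic) added at ~10 TCID50/well. Assay run at 2% serum and incubated 48 h. Read-out is Tat-induced β-Gal expression by chemiluminescence.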

[2] = biological target: gp41 hydrophobic pocket (Fe(env2.0)3) (Human immunodeficiency virus type 1 group M subtype B, UniProt P04578); assay: Fluorescence competitive binding assay for the hydrophobic pocket, Fe; parameters: species or system HIV-1; conditions: for Ki: Inhibition constant KI, dimers, 1:1 binding model with Rt = 7.2 µM, poor fit; for improvement (reduction) of KI over the respective monomer: compared with monomers 3 and 4
HIV-1 IIIB = assay: CXCR4-tropic MAGI antiviral assay; type: cell-based; conditions: IIIB virus
HIV-1 Ba-L = assay: CCR5-tropic MAGI antiviral assay; type: cell-based; conditions: Ba-L virus
HXB2 Env = conditions: read-out: IC50 CCF; cell-cell fusion, three-subunit peptidomimetics; cited from earlier work

Molecule: Nc1ccc(C(=O)N[C@@H](Cc2c[nH]c3ccccc23)C(=O)O)cc1OCCc1c[nH]c2ccccc12 [Compound 3, H2N-[Trp]-Trp-OH]
- kd [1]: 0.834 s⁻¹
- activity against VCF (HIV-1 Ba-L and IIIB): ineffective

Molecule: Nc1ccc(C(=O)N[C@@H](Cc2c[nH]c3ccccc23)C(=O)O)cc1OCc1ccc(Cl)cc1 [Compound 4, H2N-[Phe4Cl]-Trp-OH]
- kd [1]: 0.820 s⁻¹
- activity against VCF (HIV-1 Ba-L and IIIB): ineffective

Molecule: O=C(CCC(=O)Nc1ccc(C(=O)N[C@@H](Cc2c[nH]c3ccccc23)C(=O)O)cc1OCCc1c[nH]c2ccccc12)NCCOCCOCCOCCNC(=O)CCC(=O)Nc1ccc(C(=O)N[C@@H](Cc2c[nH]c3ccccc23)C(=O)O)cc1OCCc1c[nH]c2ccccc12 [Compound 7]
- Ki [2]: 1 µM
- residual fusion activity at plateau of antiviral activity (HIV-1 IIIB): ~ 6%
- residual fusion activity at plateau of antiviral activity (HIV-1 Ba-L): ~ 20%
- kd [1]: 0.060 s⁻¹
- kd1 [1]: 0.0869 s⁻¹
- kd2 [1]: 0.0145 s⁻¹
- IC50 (HIV-1 Ba-L and IIIB): 3 to 5 µM

Molecule: O=C(CCC(=O)Nc1ccc(C(=O)N[C@@H](Cc2c[nH]c3ccccc23)C(=O)O)cc1OCc1ccc(Cl)cc1)NCCOCCOCCOCCNC(=O)CCC(=O)Nc1ccc(C(=O)N[C@@H](Cc2c[nH]c3ccccc23)C(=O)O)cc1OCc1ccc(Cl)cc1 [Compound 8]
- Ki [2]: 5.3 µM
- kd [1]: 0.037 s⁻¹
- kd1 [1]: 0.0638 s⁻¹
- kd2 [1]: 0.0033 s⁻¹
- IC50 (HIV-1 Ba-L and IIIB): 3 to 5 µM

Molecule: O=C(CCc1c[nH]c2ccccc12)NCCCCCC(=O)Nc1ccc(C(=O)N[C@@H](Cc2c[nH]c3ccccc23)C(=O)O)cc1OCCc1c[nH]c2ccccc12 [Compound 10]
- improvement (reduction) of KI over the respective monomer [2]: 6 fold
- kd [1]: 0.093 s⁻¹
- IC50 (HIV-1 Ba-L and IIIB): 13 to 17 µM

Molecule: O=C(CCc1c[nH]c2ccccc12)NCCCCCC(=O)Nc1ccc(C(=O)N[C@@H](Cc2c[nH]c3ccccc23)C(=O)O)cc1OCc1ccc(Cl)cc1 [Compound 11]
- improvement (reduction) of KI over the respective monomer [2]: 6 fold
- kd [1]: 0.186 s⁻¹
- IC50 (HIV-1 Ba-L and IIIB): 13 to 17 µM

Molecule: H2N-Asn-[Trp]-Trp-COOH
- IC50 (HXB2 Env): 6 µM

Molecule: H2N-Trp-[Trp]-Leu-COOH
- IC50 (HXB2 Env): 5 µM
